Measured values from ChEMBL document CHEMBL1157582, “Synthesis and uptake of fluorescence-labeled Combi-molecules by P-glycoprotein-proficient and -deficient uterine sarcoma cells MES-SA and MES-SA/DX5” (J Med Chem, 2010).
Active and inactive are the calls of the source. The calls are words filed in the database; no cut-off is given here.

Legend:
[1] = Stability in serum assessed as half life by UV spectrophotometry; format: ADME, cell-free
MES-SA/Dx5 = test: Induction of DNA damage in human MES-SA/Dx5 cells assessed as increase in comet-tail length by alkaline comet assay; format: functional, cell-based
[2] = Cellular uptake in human MES-SA cells at 25 uM after 2 hrs by fluorescence microscopy; format: ADME, cell-based
In short: (§1)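 Cells plated at 70% confluence and left to adhere overnight. Treated with 0, 25 or 50 μM for 2 h, washed twice with PBS, then imaged live without fixation at 40× under fluorescence; blue aminoquinazoline and green dansylated species captured through separate filters.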

MES-SA [3] = test: Induction of DNA damage in human MES-SA cells assessed as increase in comet-tail length by alkaline comet assay; format: functional, cell-based
[4] = Antiproliferative activity against human MES-SA/Dx5 cells after 96 hrs by SRB assay; format: functional, cell-based; conditions: MES-SA/Dx5, 96 h
In short: (§2)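 Cells plated at 5000/well, attached overnight, then exposed to a range of drug concentrations for 96 h. Fixed with trichloroacetic acid (1 h, 4 °C), stained with 0.4% sulforhodamine B (2 h, room temperature), dye dissolved in 10 mM Tris base pH 10.0, OD read at 492 nm. IC50 taken from sigmoidal dose-response fit. At least three independent experiments in triplicate. DMSO ≤0.1% (v/v).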

[5] = Cellular uptake in human MES-SA cells after 2 hrs by flow cytometry; format: ADME, cell-based
[6] = Cellular uptake in human MES-SA/Dx5 cells after 2 hrs by flow cytometry; format: ADME, cell-based; conditions: mes-sa/dx5, 2 h
[7] = Cellular uptake in human MES-SA/Dx5 cells at 25 uM after 2 hrs by fluorescence microscopy; format: ADME, cell-based; conditions: mes-sa/dx5, 2 h; in short: as §1
MDA-MB-468 = test: Antiproliferative activity against human MDA-MB-468 cells after 96 hrs by SRB assay; format: functional, cell-based; conditions: MDA-MB-468, 96 h; in short: as §2
MES-SA [8] = test: Selectivity ratio of IC50 for human MES-SA cells to IC50 for human MES-SA/Dx5 cells; format: functional
[9] = Antiproliferative activity against human MES-SA cells after 96 hrs by SRB assay; format: functional, cell-based
[10] = biological target: Epidermal growth factor receptor (Homo sapiens, UniProt P00533); test: Inhibition of EGFR
Chain of Epidermal growth factor receptor (P00533 whole entry): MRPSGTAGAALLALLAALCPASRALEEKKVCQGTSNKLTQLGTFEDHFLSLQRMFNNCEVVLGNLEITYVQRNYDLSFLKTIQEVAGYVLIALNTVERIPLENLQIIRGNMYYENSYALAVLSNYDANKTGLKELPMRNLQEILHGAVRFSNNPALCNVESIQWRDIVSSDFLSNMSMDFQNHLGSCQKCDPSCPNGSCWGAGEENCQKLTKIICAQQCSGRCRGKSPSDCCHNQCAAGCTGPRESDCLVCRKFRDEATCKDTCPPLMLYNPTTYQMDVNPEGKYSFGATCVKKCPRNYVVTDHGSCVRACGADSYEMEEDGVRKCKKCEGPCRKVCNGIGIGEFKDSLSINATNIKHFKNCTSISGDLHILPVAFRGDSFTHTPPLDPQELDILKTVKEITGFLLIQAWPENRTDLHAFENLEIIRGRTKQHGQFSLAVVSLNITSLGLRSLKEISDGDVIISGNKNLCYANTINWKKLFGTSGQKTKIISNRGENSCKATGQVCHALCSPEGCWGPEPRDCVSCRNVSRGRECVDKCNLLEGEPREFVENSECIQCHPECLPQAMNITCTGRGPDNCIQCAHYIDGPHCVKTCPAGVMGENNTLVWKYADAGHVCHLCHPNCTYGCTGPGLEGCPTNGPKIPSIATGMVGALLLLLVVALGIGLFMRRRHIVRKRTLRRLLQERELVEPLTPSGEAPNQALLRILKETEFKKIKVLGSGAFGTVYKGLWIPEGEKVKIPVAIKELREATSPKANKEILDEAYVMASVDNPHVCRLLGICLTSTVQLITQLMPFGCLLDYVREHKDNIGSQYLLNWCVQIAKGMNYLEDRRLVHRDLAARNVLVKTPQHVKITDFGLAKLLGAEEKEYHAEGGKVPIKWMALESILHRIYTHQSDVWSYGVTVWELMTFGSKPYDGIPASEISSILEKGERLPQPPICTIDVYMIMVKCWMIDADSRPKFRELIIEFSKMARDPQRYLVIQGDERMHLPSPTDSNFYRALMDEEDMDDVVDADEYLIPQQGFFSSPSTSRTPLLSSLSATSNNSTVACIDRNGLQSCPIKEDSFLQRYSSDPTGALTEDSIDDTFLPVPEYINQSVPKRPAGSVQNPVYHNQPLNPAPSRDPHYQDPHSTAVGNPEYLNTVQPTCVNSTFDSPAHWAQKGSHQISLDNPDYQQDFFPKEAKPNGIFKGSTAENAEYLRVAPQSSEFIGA

Row | half-life [1] [min] | Drug uptake [2] | Drug uptake [5] | Drug uptake [6] | Drug uptake [7] | IC50 (MDA-MB-468) [µM] | IC50 [10] [µM] | SMILES | Activity (MES-SA/Dx5) | Activity (MES-SA [3]) | IC50 [4] [µM] | Ratio IC50 (MES-SA [8]) | IC50 [9] [µM]
1 | 108 | – | – | – | – | – | – | CN(C)CCN/N=N/c1ccc2ncnc(Nc3cccc(Cl)c3)c2c1 | – | – | – | – | –
2 | – | Active | Active | – | – | – | – | COc1cccc2c1C(=O)c1c(O)c3c(c(O)c1C2=O)C[C@@](O)(C(=O)CO)C[C@@H]3O[C@H]1C[C@H](N)[C@H](O)[C@H](C)O1 [DOXORUBICIN] | Active | Active | 3.1 | – | –
3 | 4.96 | Active | Active | Active | Active | 9.1 | 1.4 | CN(C)c1cccc2c(S(=O)(=O)NCCN=NNc3ccc4ncnc(Nc5cccc(Cl)c5)c4c3)cccc12 | – | – | 16.6 | 1.6 | 26.6
4 | – | – | – | – | – | 5.2 | – | CN(CCN/N=N/c1ccc2ncnc(Nc3cccc(Cl)c3)c2c1)CCNS(=O)(=O)c1cccc2c(N(C)C)cccc12 | Active | Active | 9.34 | – | 8.57
5 | 21.7 | Active | Active | Active | Active | – | 0.6 | CN(CCN=NNc1ccc2ncnc(Nc3cccc(Cl)c3)c2c1)CCNS(=O)(=O)c1cccc2c(N(C)C)cccc12 | – | – | – | – | –
